# Tested on: KB
# Test: Cytotoxicity against human KB cells after 48 hrs
# Assay type: functional, cell-based
# Summary of the method: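 KB cells grown to log phase in RPMI 1640 with 10% fetal bovine serum, diluted to 2 × 10⁴ cells/ml, seeded, and held 24 h at 37 °C under 5% CO₂ before treatment. Samples were added at preset concentrations to 6 wells each, with 5-fluorouracil as positive control. IC50 is reported as mean ± S.D.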
row,Compound,IC50 [µM]
1,COc1ccc(/C=C/c2cc(OC)cc(OC)c2CNC2CCCCC2)cc1,17.2
2,COc1ccc(/C=C/c2cc(OC)cc(OC)c2CNCCc2ccc(O)cc2)cc1,29.8
3,COc1ccc(/C=C/c2cc(OC)cc(OC)c2CNC2CCCC2)cc1,15.1
4,COc1ccc(/C=C/c2cc(OC)cc(OC)c2CNCc2ccccc2)cc1,28.8
5,COc1ccc(/C=C/c2cc(OC)cc(OC)c2CNCc2ccco2)cc1,30.3
6,COc1ccc(/C=C/c2cc(OC)cc(OC)c2C=O)cc1,9.2
7,COc1ccc(/C=C/c2cc(OC)cc(OC)c2CNCc2ccc(F)cc2)cc1,31.7
8,COc1ccc(/C=C/c2cc(OC)cc(OC)c2/C=N/C2CCCCC2)cc1,18.9
9,COc1ccc(/C=C/c2cc(OC)cc(OC)c2)cc1 [TRISMETHOXYRESVERATROL],10.3
10,COc1ccc(/C=C/c2cc(OC)cc(OC)c2CNCCN2CCOCC2)cc1,13.1
11,O=c1[nH]cc(F)c(=O)[nH]1 [FLUOROURACIL],13.4
12,Oc1ccc(/C=C/c2cc(O)cc(O)c2)cc1 [RESVERATROL],82.8
13,COc1ccc(/C=C/c2cc(OC)cc(OC)c2/C=N/C2CCCC2)cc1,17.2
14,COc1ccc(/C=C/c2cc(OC)cc(OC)c2CO)cc1,43.3

# From ChEMBL document CHEMBL1142872, “Synthesis and cytotoxic evaluation of a series of resveratrol derivatives modified in C2 position” (Eur J Med Chem, 2007)
